Measurements from ChEMBL document CHEMBL2407062, “Synthesis and anticancer activities of 5,6,7-trimethoxy-N-phenyl(ethyl)-4-aminoquinazoline derivatives” (Eur J Med Chem, 2013).
The source made the active and inactive calls. No cut-off for these calls is given here.

Legend:
[1] = target: T1, Mitogen-activated protein kinase; ERK1/ERK2 (Homo sapiens) (UniProt P27361+P28482); assay: Inhibition of EGF-induced ERK1/2 phosphorylation in human PC3 cells at 10 uM incubated for 60 mins prior to EGF-treatment measured after 10 mins by Western blotting analysis; assay type: cell-based; conditions: PC-3
T1 sequence (P27361 whole entry, looked up): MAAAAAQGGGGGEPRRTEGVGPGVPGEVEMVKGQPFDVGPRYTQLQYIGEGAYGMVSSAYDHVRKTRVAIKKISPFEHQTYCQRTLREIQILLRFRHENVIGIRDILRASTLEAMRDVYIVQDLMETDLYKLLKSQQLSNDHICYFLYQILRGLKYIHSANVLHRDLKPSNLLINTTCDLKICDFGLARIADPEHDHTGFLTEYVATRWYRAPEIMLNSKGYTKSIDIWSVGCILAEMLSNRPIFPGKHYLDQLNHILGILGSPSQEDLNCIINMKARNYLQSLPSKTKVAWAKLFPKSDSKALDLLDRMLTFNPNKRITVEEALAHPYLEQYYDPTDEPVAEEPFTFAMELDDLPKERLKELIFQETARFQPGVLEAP
T1 sequence (P28482 whole entry, looked up): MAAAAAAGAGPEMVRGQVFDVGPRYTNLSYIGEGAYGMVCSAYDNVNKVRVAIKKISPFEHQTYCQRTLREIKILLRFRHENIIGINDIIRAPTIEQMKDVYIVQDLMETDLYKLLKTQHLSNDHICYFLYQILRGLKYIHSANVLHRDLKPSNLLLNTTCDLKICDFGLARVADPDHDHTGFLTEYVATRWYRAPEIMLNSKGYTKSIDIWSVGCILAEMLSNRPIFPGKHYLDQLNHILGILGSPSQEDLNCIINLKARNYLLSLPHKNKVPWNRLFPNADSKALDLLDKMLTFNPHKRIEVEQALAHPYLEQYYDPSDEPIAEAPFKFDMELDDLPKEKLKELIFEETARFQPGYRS
Method in brief: (§1)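 PC3 cells grown 36–48 h in RPMI 1640 with 10% FBS at 37 °C, then serum-starved 24 h. Treated with compound for 60 min, then EGF 10 ng/mL for 10 min; quenched on ice. Cells washed with cold PBS and lysed in NP-40/SDS buffer with Na3VO4 and NaF. Run on 10% SDS-PAGE, PVDF blot probed for pERK1/2 with actin as loading control, ECL detection.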

Bcap37 [2] = assay: Growth inhibition of human Bcap37 cells at 10 uM after 72 hrs by MTT assay relative to control; assay type: functional; conditions: for inhibition of growth at 10 µM: Homo sapiens, Bcap37, 72 h, read-out: GI
Method in brief: (§2)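 Cells in RPMI 1640 with 10% heat-inactivated FBS, 37 °C, 5% CO2. Seeded at 2 × 10³ cells per well. Compounds dissolved in DMSO, diluted in medium, tested at 1–100 μM for 72 h; 0.1% DMSO control. MTT read-out, absorbance at 595 nm. Mean ± SD of triplicate experiments. IC50 taken from the dose–response curve.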

Bcap37 [3] = assay: Growth inhibition of human Bcap37 cells at 1 uM after 72 hrs by MTT assay relative to control; assay type: functional; conditions: for inhibition of growth at 1 µM: Homo sapiens, Bcap37, 72 h, read-out: GI; method in brief: as §2
BGC-823 [4] = assay: Growth inhibition of human BGC823 cells at 10 uM after 72 hrs by MTT assay relative to control; assay type: functional; conditions: BGC-823, 72 h, read-out: GI; method in brief: as §2
BGC-823 [5] = assay: Growth inhibition of human BGC823 cells at 1 uM after 72 hrs by MTT assay relative to control; assay type: functional; conditions: BGC-823, 72 h, read-out: GI; method in brief: as §2
PC-3 [6] = assay: Growth inhibition of human PC3 cells at 1 uM after 72 hrs by MTT assay relative to control; assay type: functional; conditions: for inhibition of growth at 1 µM: Homo sapiens, PC-3, 72 h, read-out: GI; method in brief: as §2
PC-3 [7] = assay: Growth inhibition of human PC3 cells at 10 uM after 72 hrs by MTT assay relative to control; assay type: functional; conditions: for inhibition of growth at 10 µM: Homo sapiens, PC-3, 72 h, read-out: GI; method in brief: as §2
[8] = target: T1, Mitogen-activated protein kinase; ERK1/ERK2 (Homo sapiens); assay: Inhibition of EGF-induced ERK1/2 phosphorylation in human PC3 cells at 5.12 uM incubated for 60 mins prior to EGF-treatment measured after 10 mins by Western blotting analysis; assay type: cell-based; conditions: PC-3; method in brief: as §1
Bcap37 [9] = assay: Growth inhibition of human Bcap37 cells after 72 hrs by MTT assay; assay type: functional, cell-based; conditions: Bcap37, 72 h; method in brief: as §2
BGC-823 [10] = assay: Growth inhibition of human BGC823 cells after 72 hrs by MTT assay; assay type: functional, cell-based; conditions: BGC-823, 72 h; method in brief: as §2
PC-3 [11] = assay: Growth inhibition of human PC3 cells after 72 hrs by MTT assay; assay type: functional, cell-based; conditions: PC-3, 72 h; method in brief: as §2
[12] = target: T1, Mitogen-activated protein kinase; ERK1/ERK2 (Homo sapiens); assay: Inhibition of EGF-induced ERK1/2 phosphorylation in human PC3 cells at 1.28 uM incubated for 60 mins prior to EGF-treatment measured after 10 mins by Western blotting analysis; assay type: cell-based; conditions: PC-3; method in brief: as §1

| inhibition [1] | Compound | inhibition of growth at 10 µM (Bcap37 [2]) [%] | inhibition of growth at 1 µM (Bcap37 [3]) [%] | inhibition of growth at 10 µM (BGC-823 [4]) [%] | inhibition of growth at 1 µM (BGC-823 [5]) [%] | inhibition of growth at 1 µM (PC-3 [6]) [%] | inhibition of growth at 10 µM (PC-3 [7]) [%] | further results |
| --- | --- | --- | --- | --- | --- | --- | --- | --- |
| Active | COc1cc2ncnc(Nc3cccc(Cl)c3)c2c(OC)c1OC [listing 1 of 2 here] | – | – | – | – | – | – | – |
| – | COc1cc2ncnc(Nc3ccc(Cl)cc3)c2c(OC)c1OC | 26.4 | 22.2 | 43 | 15.5 | 6.3 | 31.3 | – |
| – | COc1cc2ncnc(Nc3cc(I)ccc3C(=O)O)c2c(OC)c1OC | 20.7 | 19.4 | 51.9 | 42.2 | 14.1 | 22.6 | – |
| – | COc1cc2ncnc(Nc3c(C)cc(C)cc3Br)c2c(OC)c1OC | – | – | 11.4 | 0.6 | 9.7 | 19.8 | – |
| Active | COc1cc2ncnc(Nc3ccc(F)cc3)c2c(OC)c1OC | 10.8 | 7.8 | – | – | 3.1 | 9.1 | inhibition [8]: Active |
| Active | COc1cc2ncnc(Nc3cc(C(F)(F)F)ccc3F)c2c(OC)c1OC | 27.6 | 14.4 | – | – | 7.6 | 29.2 | – |
| Active | COc1cc2ncnc(Nc3cccc(F)c3)c2c(OC)c1OC [listing 1 of 2 here] | – | – | – | – | – | – | inhibition [8]: Active |
| – | COc1cc2ncnc(Nc3cccc(Br)c3)c2cc1OC | 43.4 | 19.8 | 32.6 | 9.3 | 21.5 | 62.8 | IC50 (Bcap37 [9]): 15.7 µM; IC50 (BGC-823 [10]): 14.4 µM; IC50 (PC-3 [11]): 8.3 µM |
| – | COc1cc2ncnc(Nc3ccc([N+](=O)[O-])cc3)c2c(OC)c1OC | -16.3 | -12 | – | – | 7.9 | 24.9 | – |
| – | COc1cc2ncnc(Nc3cccc(C(F)(F)F)c3F)c2c(OC)c1OC | 69.3 | 11.3 | 41.9 | 3.9 | 9.2 | 42.7 | – |
| Active | COc1cc2ncnc(Nc3ccc(Br)cc3)c2c(OC)c1OC | 26.1 | 10.4 | 32.6 | 13.8 | 1 | 22.2 | – |
| – | COc1cc2ncnc(Nc3ccc(Br)cc3Cl)c2c(OC)c1OC | 18.6 | 8.7 | – | – | -8.4 | 49.7 | – |
| – | COc1cc2ncnc(Nc3cccc(Cl)c3)c2c(OC)c1OC [listing 2 of 2 here] | – | – | – | – | – | – | growth inhibition (GI) (Bcap37 [2]): 28.8%; growth inhibition (GI) (Bcap37 [3]): 14.1%; growth inhibition (GI) (PC-3 [6]): -4.5%; growth inhibition (GI) (PC-3 [7]): 11.9% |
| – | COc1cc2ncnc(Nc3c(F)cc(F)cc3Br)c2c(OC)c1OC | 2.2 | 4.3 | 68.4 | 38.5 | 8.1 | 43 | – |
| – | COc1cc2ncnc(Nc3cccc(F)c3)c2c(OC)c1OC.Cl | 13.5 | 7 | – | – | 14.9 | – | growth inhibition (GI) (PC-3 [7]): 38.9% |
| – | COc1cc2ncnc(Nc3ccccc3[N+](=O)[O-])c2c(OC)c1OC | 15.4 | -8.3 | – | – | 11.3 | 25.5 | – |
| – | COc1cc2ncnc(NCCc3cccc(F)c3)c2c(OC)c1OC | 45.8 | 2.1 | 58.9 | 40.8 | 35.6 | 61.7 | – |
| Active | COc1cc2ncnc(Nc3ccccc3F)c2c(OC)c1OC | – | – | – | – | 0.9 | 24 | – |
| Active | COc1cc2ncnc(Nc3ccc(C(F)(F)F)cc3)c2c(OC)c1OC | 32.3 | 8.6 | 17.4 | 2.4 | 7.4 | 29 | inhibition [12]: Active |
| – | COc1cc2ncnc(Nc3cccc([N+](=O)[O-])c3)c2c(OC)c1OC | 50 | 31.6 | 16.3 | 9 | 14.5 | 26.4 | – |
| – | COc1cc2ncnc(Nc3cccc(F)c3)c2c(OC)c1OC [listing 2 of 2 here] | – | – | – | – | – | 21.5 | growth inhibition (GI) (PC-3 [6]): 14.7% |
| Active | COc1cc2ncnc(Nc3ccc(O)cc3)c2c(OC)c1OC | 3.3 | -7.5 | – | – | 9.3 | 24.6 | – |
| – | COc1cc2ncnc(Nc3cc(F)ccc3Br)c2c(OC)c1OC | 18.9 | 10.5 | 60.7 | 12.4 | 12.8 | 34.7 | – |
| Active | COc1cc2ncnc(Nc3cccc(C(F)(F)F)c3)c2c(OC)c1OC | 23.5 | 21 | 24.3 | 1 | 14.9 | 46.6 | inhibition [12]: Active |
| Active | COc1cc2ncnc(Nc3ccc(C)cc3)c2c(OC)c1OC | 11.1 | 7.3 | 19.3 | 1.2 | 23.8 | 45.6 | inhibition [8]: Active |
| – | COc1cc2ncnc(Nc3cccc(Cl)c3)c2c(OC)c1OC.Cl | 17.5 | 11 | 23.9 | 5.9 | – | – | growth inhibition (GI) (PC-3 [6]): 16.9%; growth inhibition (GI) (PC-3 [7]): 28.8% |
| – | COc1cc(Nc2ncnc3cc(OC)c(OC)c(OC)c23)c(C(=O)O)cc1OC | 53.7 | 40.9 | 34.3 | 13.2 | 12.5 | 40.4 | – |
| – | COc1cc2ncnc(Nc3cc(C(F)(F)F)ccc3Br)c2c(OC)c1OC | – | – | 23.2 | 2.1 | -3.9 | 25.3 | – |
